“Also recorded” adds a separate entry of the source. One block for each compound: values may come before it.
Legend:
Grb2 SH2 domain = Grb2 SH2 domain (Homo sapiens, UniProt P62993); assay: SPR direct binding, amine-coupled Grb2 SH2 domain; conditions: for Ratio: Grb2, amine coupling, affinity relative to compound 2
Biotin-Grb2 SH2 domain = Biotin-Grb2 SH2 domain (Homo sapiens, UniProt P62993); assay: SPR direct binding, streptavidin-captured biotin-Grb2 SH2 domain; conditions: Biotin-Grb2, SA capture; reference line of the ratio
Biotin-Grb2 SH2 domain, sequence (P62993 60-152 limits assumed): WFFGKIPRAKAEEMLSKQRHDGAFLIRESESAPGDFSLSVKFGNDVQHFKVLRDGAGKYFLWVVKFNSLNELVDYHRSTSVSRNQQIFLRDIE

PC3M cells [1] = assay: Cell migration in modified Boyden chambers, HGF-stimulated; type: cell-based; conditions: HGF 50 ng/ml
Outline: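 PC3M cells pretreated with test compound for 24 h, then seeded at 200,000 cells per modified Boyden chamber. Migration stimulated with recombinant human HGF (50 ng/ml), with unstimulated cells run in parallel. Migrated cells counted by light microscopy in four fields (1 × 1.4 mm) per well, triplicate wells per condition. Means expressed as percent maximum ± standard deviation, with a dose-response series.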

Grb2 = Grb2 (Homo sapiens, UniProt P62993); type: binding; conditions: SK-LMS-1 lysate; for Capture of Grb2 on compound-conjugated SA beads (anti-Grb2 immunoblot): compound 3 uM, washes 150-500 mM NaCl
Outline: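 SK-LMS-1 cells serum-deprived 16 h, stimulated with recombinant human HGF (25 ng/ml) for 20 min and lysed in cold non-ionic detergent buffer. Biotinylated test compound (3 uM) incubated with lysate 1 h on ice. Streptavidin beads then mixed in 1 h at 4°C and washed 5 times in lysis buffer with increasing NaCl (150–500 mM). Read-out: SDS-PAGE and anti-Grb2 immunoblot.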

[2] = target: proteins of SK-LMS-1 cell lysates (Homo sapiens, UniProt P62993); type: binding; conditions: compound-conjugated SA beads, cell extracts
Outline: (§1)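 Biotinylated test compound captured proteins from HGF-stimulated (25 ng/ml, 20 min) SK-LMS-1 detergent lysate on streptavidin beads, washed with 150–500 mM NaCl. Beads exchanged into 100 mM ammonium bicarbonate, reduced (10 mM DTT, 1 h, 51°C), alkylated (55 mM iodoacetamide, 45 min, 25°C) and trypsin-digested 6 h at 25°C. Acidified peptides analysed by nLC-ESI-MS/MS (ion trap, top-seven data-dependent) and searched against human NCBI database.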

PAK1 [3] = assay: PAK1 activation; type: cell-based; conditions: PC3M cells, 1 uM, 16 h
Outline: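 PC3M cells serum-deprived and either treated with test compound (1 uM) or left untreated for 16 h. They were then left unstimulated or briefly stimulated with HGF (50 ng/mL) for set times. Lysates run on SDS-PAGE and immunoblotted with anti-phospho-PAK1 antibody, with total PAK1 immunoblot as loading control.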

PAK1 [4] = assay: PAK1 nuclear translocation; type: cell-based; conditions: PC3M cells, 16 h, relative to nuclear CREB
Outline: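 PC3M cells treated with test compound for 16 h. Nuclear extracts prepared in high-salt buffer, resolved by SDS-PAGE and immunoblotted for PAK1, with CREB immunoblotted as reference.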

PC3M cells [5] = assay: Lamellipodia formation at wound edge, phalloidin staining, PC3M; type: cell-based; conditions: HGF + 1 uM compound
MDCK cells = assay: Lamellipodia formation at wound edge, phalloidin staining, MDCK; type: cell-based, canine; conditions: HGF + 1 uM compound
cell motility = conditions: cited from earlier work
angiogenesis = conditions: cited from earlier work
tumor metastasis = conditions: cited from earlier work
[6] = tested on: Grb2-EGFR and Grb2-c-Met interactions; conditions: co-immunoprecipitation; cited from earlier work
[7] = tested on: Grb2 and focal adhesion kinase (FAK); conditions: treatment of cells; cited from earlier work
[8] = tested on: proteins of SK-LMS-1 cell lysates; type: binding, human; conditions: cell lysates; two or more unique peptides observed
Outline: as §1

Grb2 SH2 domain, sequence (P62993 60-152 limits assumed): as above

Ratio (Grb2 SH2 domain): 1
Ratio (Biotin-Grb2 SH2 domain): 1
Structure (SMILES): NC(=O)C[C@H](NC(=O)C1(NC(=O)[C@H](Cc2ccc(C(C(=O)O)C(=O)O)cc2)NC(=O)C(=O)O)CCCCC1)C(=O)NCCCc1cccc2c(O)cccc12 [Compound 2, 2-{4-[2-(1-(1S)-{2-Carbamoyl-1-[3-(5-hydroxy-naphthalen-1-yl)-propylcarbamoyl]-ethylcarbamoyl}-cyclohexylcarbamoyl)-2-(2S)-(oxalyl-amino)-ethyl]-phenyl}-malonic acid]

Capture of Grb2 on compound-conjugated SA beads (anti-Grb2 immunoblot) (Grb2): did not capture Grb2
Capture of Grb2 tryptic peptides (ESI-MS/MS) [2]: not by compound 4-conjugated beads
Structure (SMILES): NC(=O)C[C@H](NC(=O)C1(NC(=O)[C@H](Cc2ccc(O)cc2)NC(=O)C(=O)O)CCCCC1)C(=O)NCCCc1cccc2c(OC(=O)CCCCCNC(=O)CCCC[C@@H]3SC[C@@H]4NC(=O)N[C@@H]43)cccc12 [Compound 4, (4R,5S,6S)-6-[5-(2-Oxo-hexahydro-thieno[3,4-d]imidazol-6-yl)-pentanoylamino]-hexanoic acid 5-{3-[3-carbamoyl-2-({1-[3-(4-hydroxy-phenyl)-2-(oxylyl-amino)-propionylamino]-cyclohexylcarbonyl}-amino)-propionylamino]-propyl}-naphthalen-1-yl ester]
Grb2 SH2 domain binding affinity (in words) (Grb2 SH2 domain; assay not stated): very poor Grb2 SH2 domain binding affinity
Inhibition of cell migration (in words) (PC3M cells [1]): No inhibition of cell migration

Structure (SMILES): NC(=O)C[C@H](NC(=O)C1(NC(=O)[C@H](Cc2ccc(C(C(=O)O)C(=O)O)cc2)NC(=O)C(=O)O)CCCCC1)C(=O)NCCCc1cccc2ccccc12 [Compound 1]
Ratio (Biotin-Grb2 SH2 domain): 1
Inhibition of cell migration (in words) (PC3M cells [1]): Inhibition of cell migration
Steady state level of PAK1 autophosphorylation (PAK1 [3]; no HGF): little effect
HGF-stimulated PAK1 activation (PAK1 [3]; then HGF 50 ng/mL): completely inhibited
PAK1 nuclear translocation (PAK1 [4]): decreased PAK1 nuclear translocation
Actin reorganization and lamellipodia formation (phalloidin staining) (PC3M cells [5]): markedly reduced phalloidin staining at the leading edge
Lamellipodia extension into the wound (MDCK cells): significantly reduced the area and distance that lamellipodia extended into the wound
Cell motility (cell motility): blocks cell motility in a dose dependent fashion; also recorded: can inhibit cell motility
Angiogenesis (angiogenesis): inhibit
Tumor metastasis in vivo (tumor metastasis): inhibit
Grb2-EGFR and Grb2-c-Met interactions [6]: able to disrupt Grb2-EGFR and Grb2-c-Met interactions
HGF-stimulated physical association between Grb2 and FAK [7]: disrupts HGF-stimulated physical association between Grb2 and focal adhesion kinase (FAK)

Ratio (Grb2 SH2 domain): 3
Capture of Grb2 on compound-conjugated SA beads (anti-Grb2 immunoblot) (Grb2): Grb2 was clearly retained
Structure (SMILES): NC(=O)C[C@H](NC(=O)C1(NC(=O)[C@H](Cc2ccc(C(C(=O)O)C(=O)O)cc2)NC(=O)C(=O)O)CCCCC1)C(=O)NCCCc1cccc2c(OC(=O)CCCCCNC(=O)CCCC[C@@H]3SC[C@@H]4NC(=O)N[C@@H]43)cccc12 [Compound 3]
Inhibition of cell migration (in words) (PC3M cells [1]): significant and potent inhibition of migration
Capture of Grb2 SH3 domain-associated proteins (immunoblot) (Grb2; SA-bound compound): revealed the presence of Nck1, Nck2, Gab1 and Sos1
Capture of Grb2 tryptic peptides (ESI-MS/MS) [2]: captured by compound 3-conjugated SA beads
Protein Name (identified by mass spectrometry, captured by streptavidin-immobilized 3, but not by streptavidin-immobilized 4) [8]: histone H2B family ^b; also recorded: ribosomal protein S23; also recorded: ribosomal protein L17; also recorded: ribosomal protein S17; also recorded: pyruvate kinase 3 ^a

Source: paper PMC2651228 (Journal of medicinal chemistry, 2008)
